In the library only some 2% were active in any assay of this set; here they are far more common.
VLA-4 inh = inhibition in a human VLA-4 binding assay. P13612. VLA-4 expressing cells, ligand binding flow cytometry. AID 2557. inhibition, % (about 7 µM as worked out from the volumes in the protocol). 330,000 compounds, 0.2% hits; in the data active = inhibition above about 50%
MT1-MMP act inh = MT1-MMP (human) activation inhibition. GFP/RFP ratio change, % at 20 µM. 360,000 compounds, 0.061% hits. HT1080 RFP-PRO-GFP cells, GFP/RFP ratio fluorescence, overnight; percent of plate control window, DMSO zero;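 active = GFP/RFP ratio change of at least 30% with cell ATP level not reduced by more than half and red fluorescence within 50% of control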
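Assay system: HT1080 RFP-PRO-GFP cells | Dosing: 20 µM single dose, 1% DMSO | Incubation: Cells overnight before dosing, compound overnight, 37 °C, 5% CO2 | Evaluation: GFP/RFP fluorescence ratio | Control set: DMSO-only wells and HT1080 RFP-L50D-GFP cell wells as references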
Granule exo inh = lytic granule exocytosis inhibition; inhibition, % at 10 µM; 360,000 compounds, 0.66% hits; TALL-104 LAMP-1 surface exposure, flow cytometry; cells stimulated with thapsigargin and PMA;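 active = inhibition above about 55%, limit read from the data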
FGF22 binding = shifts melting point of recombinant human FGF22. activity (Tm shift, normalised), % at 9.99 µM. 340,000 compounds, 1.5% hits. recombinant FGF22 thermal shift, SYPRO orange fluorescence; percent of sucrose octasulfate shift, DMSO zero;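 active = mean Tm shift, scaled 0 neutral to 100 positive control, at about 1.3% or above, every replicate too, limit read from the data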
DAGLB inhibitor = blocks human DAGLB lipase activity | HEK293T DAGLB membrane lysate, EnzChek fluorogenic substrate | inhibition, % at 5.17 µM | 340,000 compounds, 0.059% hits; in the data active = inhibition above about 34%
ABCB6 inh MLPCN = human ABCB6 transporter inhibition; K562-ABCB6 porphyrin accumulation, flow cytometry, 1 h; active compounds read low; fluorescence ratio to DMSO, % at 10 µM; 360,000 compounds, 0.19% hits; AID 602162;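 active = fluorescence ratio to DMSO below 75%, the collection mean minus 3 SD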;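 also: signal is porphyrin accumulated inside mitochondria; lower ratio means ABCB6 inhibition with less porphyrin fluorescence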
Granule exo CP1 = blocks lytic granule exocytosis | shares compounds with Granule exo inh | TALL-104 cells, LAMP-1 externalization, flow cytometry; stimulated with PMA plus thapsigargin | inhibition, % at 10 µM | 1,500 compounds, 11% hits; in the data active = inhibition above about 60%
A number is an active result; – = inactive; · = no result given.

SMILES	VLA-4 inh	MT1-MMP act inh	Granule exo inh	FGF22 binding	DAGLB inhibitor	ABCB6 inh MLPCN	Granule exo CP1
CCCCCCCCN1C(=O)[C@H](CC(=O)NCCCOCCCC)C[C@@]2(C(=O)OC)CC(C)(C)CC=C12	·	–	59.5	–	·	·	–
COc1ccc2sc(N(CCCN(C)C)C(=O)c3ccc(S(=O)(=O)N4CCc5ccccc5C4)cc3)nc2c1	–	–	76.4	–	–	–	84.1
CCOC(=O)c1cnc2ccc(OCC)cc2c1N(C)Cc1ccccc1	–	–	102	–	–	–	79
COC(=O)C1CCN(CCCOc2ccc(CN3CCN(c4ccc([N+](=O)[O-])cc4)CC3)cc2)CC1	–	–	83.7	–	–	–	–
COCCNC(=O)C[C@@H]1C[C@H]2c3cc(NS(=O)(=O)c4ccc(F)cc4)ccc3O[C@H]2[C@H](CO)O1	·	·	·	–	·	·	·
CS(=O)(=O)Nc1ccc2c(c1)[C@H]1C[C@@H](CC(=O)NC3CCCCC3)O[C@H](CO)[C@H]1O2	·	·	·	–	·	·	·
C[C@H](CO)N1C[C@H](C)[C@H](CN(C)C(=O)Nc2ccc(C(F)(F)F)cc2)Oc2ccc(NS(=O)(=O)c3ccc(F)cc3)cc2CC1=O	·	·	·	–	·	·	·
Cc1cn2c(=O)c(C(=O)NCc3ccc4c(c3)OCO4)cnc2s1	–	–	58.7	–	–	–	–
C[C@@H]1CN([C@@H](C)CO)C(=O)Cc2cc(NS(=O)(=O)c3ccccc3)ccc2O[C@H]1CN(C)S(=O)(=O)c1ccc(Cl)cc1	·	·	·	–	·	·	·
CCCCCCN1C[C@H](n2cc(-c3ccc(F)cc3)nn2)[C@@H](O)C[C@@H]1c1ccc(Cl)cc1	·	–	58	–	–	–	–
Cc1ccc2sc(N(CCCN(C)C)C(=O)c3ccc(S(=O)(=O)N(C)C4CCCCC4)cc3)nc2c1C	–	–	62	–	–	–	–
CN(C)N=Nc1ccc(S(N)(=O)=O)cc1	–	–	–	–	–	–	·
C[C@H]1CN([C@@H](C)CO)C(=O)Cc2cc(NS(=O)(=O)c3cccs3)ccc2O[C@H]1CN(C)Cc1ccc(C(=O)Nc2ccccc2N)cc1	·	·	·	–	·	·	·
CCOC(=O)C1(CCOc2ccccc2)CCN(Cc2ccc(O)cc2)CC1	–	·	56.5	–	–	–	–
C[C@@H]1CN([C@@H](C)CO)C(=O)Cc2cc(NC(=O)c3ccncc3)ccc2O[C@H]1CN(C)Cc1ccc(C(=O)O)cc1	·	·	·	–	·	·	·
COC(=O)c1ccccc1NS(=O)(=O)c1ccc(Cl)nc1	–	–	86	–	–	–	–
COc1ccc(N2CCCC2)c(NC(=O)COc2ccccc2Cl)c1	–	–	–	–	–	–	·
CN(C(=O)Nc1cnc2ccccc2c1)c1ccccc1	–	–	–	–	–	–	·
CS(=O)(=O)Nc1ccc2c(c1)[C@H]1C[C@H](CC(=O)NCc3ccc(Cl)cc3)O[C@H](CO)[C@H]1O2	·	·	·	–	·	·	·
CCCN1C[C@@H](C)[C@@H](OC)CN(C)C(=O)c2cc(NC(=O)c3ccc(F)cc3)ccc2OC[C@@H]1C	·	·	·	–	·	·	·
C#CCOCCOCCOCCNc1nc(N2CCN(C(=O)[C@H](CCC(=O)O)n3cc([C@@H](N)CCCCN)nn3)CC2)nc(N2CCN(C(=O)[C@H](CCC(=O)O)n3cc([C@@H](N)CCCCN)nn3)CC2)n1	–	–	–	–	–	–	·
O=S(=O)(c1ccc(Br)s1)N1CCN(c2ccc(F)cc2)CC1	–	–	66.1	–	–	–	–
COCCn1c(SCC(=O)Nc2ccccc2OC)nc2c(oc3ccccc32)c1=O	–	·	64.6	–	–	–	–
COC(=O)C1=C(C(=O)OC)[C@]2([C@@H]3CC=CCN[C@@H](Cc4ccccc4)C(=O)N3Cc3ccccc3)C=C[C@H]1O2	·	–	–	–	–	–	·
CCc1cccc(C)c1NC(=O)c1cccc(N(C)C)c1	–	–	69.5	·	–	–	–
SMILES	VLA-4 inh	MT1-MMP act inh	Granule exo inh	FGF22 binding	DAGLB inhibitor	ABCB6 inh MLPCN	Granule exo CP1
Cc1noc(C)c1S(=O)(=O)N(C)C[C@@H]1OCCCC[C@@H](C)Oc2ccc(NC(=O)Nc3ccc(C(F)(F)F)cc3)cc2C(=O)N([C@H](C)CO)C[C@H]1C	·	·	·	–	·	·	·
Cc1ccc(-c2nc3c(c(=O)[nH]c(=O)n3Cc3ccccc3)n2C)o1	·	–	97.5	–	–	–	–
Cc1cc(C)c2sc(N(CCCN(C)C)C(=O)c3ccc(S(=O)(=O)N4CCCc5ccccc54)cc3)nc2c1	–	–	57.9	–	–	–	–
CCC1CCC(N2CCN(c3ccc([N+](=O)[O-])cc3)CC2)CC1 (stereo not given)	–	–	74	–	–	–	–
CCC(=O)N1C[C@@H]2[C@H](c3ccccc31)[C@@H](CO)N2C(=O)Nc1ccccc1F	·	·	·	–	·	·	·
Cc1ccc(C(=O)N/C(=C\c2ccc(-c3cccc([N+](=O)[O-])c3)o2)C(=O)NCCCN(C)C)cc1	–	–	–	–	–	–	·
Cc1nc2ccc(NC(=O)c3cccs3)cc2c(=O)n1Cc1ccc(Cl)cc1	–	–	–	·	–	–	·
O=C(c1ccc(Cn2cc([N+](=O)[O-])cn2)o1)N1N=C(C(F)F)CC1(O)C(F)F (stereo not given)	–	–	–	–	–	–	·
Cc1cc(C)c2sc(N(CCCN(C)C)C(=O)c3ccc(S(=O)(=O)N4CCc5ccccc5C4)cc3)nc2c1	–	–	56.4	·	–	–	62.6
Cc1ccc(C(c2nnnn2Cc2cccs2)N2CCN(Cc3ccc4c(c3)OCO4)CC2)cc1 (stereo not given)	–	–	60.4	·	–	–	–
O=C(CN1CCN(C(c2ccccc2)c2ccccc2)CC1)N1CCN(c2ccccc2)CC1	–	–	71.1	–	·	–	–
COc1ccc(NC(=O)c2c(C)nn(Cc3ccccc3)c2C)cc1S(=O)(=O)N(C)C	–	–	71	–	–	–	–
CCCCN(C)Cc1c(C)[nH]c2ccccc2c1=O	–	–	71.3	43.3	–	–	–
